Source: PubChem BioAssay (several laboratories)
Compounds with a hit are over-represented: about 4% of the library has one in this group of screens.
NTR1 ag = agonists of human neurotensin receptor NTR1; P30989; activation, % at 20 µM; 0.17% of 330,000 active; NTR1-U2OS beta-arrestin-GFP spot imaging, agonist mode;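 active means activation at or above 40% of the spot to cytoplasm intensity ratio, with at least 20 cells analyzed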;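 further: 0% = DMSO without peptide and 100% = 100 nM NTR1 peptide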
OX1R antag-1 = antagonists of human orexin 1 receptor; O43613; CHO/OX1R cells, Fluo-8 calcium fluorescence, orexin A; inhibition, % at 5 µM; 0.43% of 330,000 active; AID 434989;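 active means inhibition above its plate's threshold, mean inhibition of all tested compounds on the plate plus 3 SD, cut at about 37% in these data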;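 further: 0% = orexin A challenge wells and 100% = SB-334867-A antagonist wells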
TAAR1 ag = agonists of human TAAR1; Q96RJ0; CHO RD-HGA16 TAAR1, Fluo-8 calcium fluorescence; vehicle wells 0%, saturating PEA agonist 100%; activation, % at 3 µM; 0.99% of 360,000 active; AID 624467;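 active means activation above the mean activation of all test compounds in the run plus 3 SD, cut at about 38% in these data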
Target sequence (Q96RJ0 whole entry, looked up): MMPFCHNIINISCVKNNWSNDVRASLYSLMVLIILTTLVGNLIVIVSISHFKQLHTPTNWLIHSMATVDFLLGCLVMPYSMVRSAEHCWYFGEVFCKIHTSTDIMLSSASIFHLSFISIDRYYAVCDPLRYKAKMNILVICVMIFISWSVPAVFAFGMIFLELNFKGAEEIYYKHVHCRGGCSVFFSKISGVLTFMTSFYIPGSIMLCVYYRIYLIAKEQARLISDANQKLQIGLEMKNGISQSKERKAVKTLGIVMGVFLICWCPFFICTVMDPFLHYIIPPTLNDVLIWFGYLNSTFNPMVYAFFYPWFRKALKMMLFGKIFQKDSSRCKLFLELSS
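Assay system: CHO-derived RD-HGA16 cells with stable Gα16 and human TAAR1; timing: 17-24 h seeding, 75 min 37 °C dye, 30 min RT; read-out: % activation from peak over basal fluorescence ratio, DMSO-to-PEA scaled; measured by: kinetic Fluo-8 calcium fluorescence; benchmarks: low control DMSO, high control PEA (EC100); doses: 3 µM single concentration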
TAAR1 antagonist = antagonists of human TAAR1; CHO RD-HGA16 TAAR1, Fluo-8 calcium fluorescence, antagonist; inhibition, % at 3 µM; 1.5% of 360,000 active; AID 624466;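 active means inhibition above a per-plate cutoff, the mean inhibition of test compounds on that plate plus 3 SD, cut at about 49% in these data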;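 further: 0% = DMSO plus EC80 beta-PEA response and 100% = DMSO alone without agonist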
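System: RD-HGA16 CHO cells with stable hTAAR1 and Gα16 | Probe or stimulus: EC80 β-phenethylamine stimulus | Dosing: 3 µM, single point | Times: Dye loading 75 min at 37 °C, then 30 min room temperature | Measured by: Fluo-8 calcium-sensitive fluorescence | Read-out basis: % inhibition of agonist calcium response | Replicates: n of 1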
OX1R antag-2 = OX1R (human) antagonism; O43613; OX1R-expressing cells, FRET antagonist read-out; inhibition, % at 6.6 µM; 1.8% of 330,000 active; AID 485270; in the data active means inhibition mostly above about 38%, no sharp cut-off; inactive means mostly below about 40%;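 further: 0% = agonist challenge alone and 100% = reference antagonist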
CHO parental Ca = counter-screen: ATP calcium response change in parental CHO cells; parental CHO-K1, ATP-induced calcium, Fluo-8 fluorescence; 0.63% of 330,000 active; inhibition, % at 5.6 µM;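 active means inhibition above that plate's mean sample inhibition plus 3 SD, cut at about 26% in these data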;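 further: 0% = ATP-challenged DMSO wells and 100% = DMSO wells without ATP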
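material = parental CHO cells | also added = ATP as calcium-mobilizing challenge | dosing = single point at 5.6 µM | detection = intracellular calcium via Fluo-8 no-wash fluorescent dye | read-out = % inhibition | benchmarks = low control ATP plus DMSO, high control DMSO only | repeats = one well per compound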
* hit, by the source's call; . = no result given.

SMILES	NTR1 ag	OX1R antag-1	TAAR1 ag	TAAR1 antagonist	OX1R antag-2	CHO parental Ca
O=C(CN1C(=O)NC2(CCCCCC2)C1=O)N1CCCCC1	-2	-12	4	5	2	-11
CC(C)[C@H](CO)N(Cc1cccc(F)c1)c1nc(Nc2cccc(Cl)c2)c2ncn(C(C)C)c2n1	4	33	53*	73*	3	37*
COc1cccc(CCN2C(=O)C(=O)N([C@@H](CNCc3ccccc3)Cc3ccccc3F)C[C@@H]2C(C)(C)C)c1	6	-18	.	.	20	-14
COc1ccc(-c2cc(C(=O)N3CCN(c4ncccn4)CC3)c3ccccc3n2)cc1OC	6	-18	13	57*	6	-13
O=C(CNc1ccc2ccccc2c1)N/N=C/c1ccc([N+](=O)[O-])o1	3	24	2	23	46*	41*
CC(=O)Nc1cccc(NC(=O)COC(=O)CO/N=C(\C)c2ccc3c(c2)OCO3)c1	-2	22	3	12	74*	-8
CCSc1nsc(NC(=O)Nc2ccc(F)cc2F)n1	5	15	.	.	43*	74*
CC(=O)c1ccccc1Oc1nc(CN2CCOCC2)nc2scc(-c3cccs3)c12	5	12	0	12	44*	-23
COc1ccccc1N1CCN(CC(=O)Nc2ccccc2C(=O)NC(C)c2ccccc2)CC1 (stereo not drawn)	4	-18	32	59*	9	-35
CCN(CC)S(=O)(=O)c1cccc(C(=O)OCC(=O)NCCN2C(=O)CSC2=O)c1	-2	-6	1	-9	-1	-1
COCCn1c(SCC(=O)N2CCOCC2)nc2ccccc2c1=O	-1	-14	2	-12	18	-4
Cn1c(CSCc2ccc(Cl)c(Cl)c2)nnc1SCC(=O)Nc1nccs1	6	1	40*	62*	33	-7
CCN(CC)S(=O)(=O)c1cccc(NC(=O)CSc2nc3ccccc3[nH]2)c1	1	44*	9	19	53*	31*
Cc1cccc(NC2=C(NC(=O)c3ccccc3)C(=O)c3ccccc3C2=O)c1	-1	-26	1	-8	75*	-28
CCC(C)(C)NC(=O)CN(C(=O)CNS(=O)(=O)c1ccc(F)cc1)c1ccc2c(c1)OCCO2	1	-6	3	-19	8	-11
CC1CC(C)CN(C(=O)CN2C(=O)NC(c3ccccc3)(c3ccccc3)C2=O)C1 (stereo not drawn)	7	-35	4	14	5	-19
Cc1nc2ccccc2n1C(=O)N(C)C	1	3	0	8	0	-8
CC(=O)Nc1ccc(S(=O)(=O)N2CCN=C2SCc2cccc(C)c2)cc1	3	-8	10	-9	42	1
O=C(CN1C2CCCC1CC(NC(=O)c1ccco1)C2)Nc1ccccc1C(F)(F)F (stereo not drawn)	0	-3	4	5	51*	-4
CCc1ccc(Nc2nnc(SCC(=O)Nc3sccc3C(N)=O)s2)cc1	22	-5	15	39	26	-25
O=C(Nc1ccc(Cl)c(Cl)c1)N1CCCCCC1	1	19	0	-26	11	33*
CC(=O)c1ccc(NC(=S)NC(C)c2ccc(Cl)cc2Cl)cc1 (stereo not drawn)	9	73*	41*	38	11	64*
O=C(c1cc(-c2ccccn2)nc2ccccc12)N1CCN(c2ncccn2)CC1	0	-9	4	17	18	-6
CC1(C)CC[C@]2(C(=O)O[C@@H]3OC(CO)[C@@H](O)[C@H](O)[C@H]3O)CC[C@]3(C)C(=CCC4[C@@]5(C)CC[C@H](O[C@@H]6OC(C(=O)O)[C@@H](O)[C@H](O)[C@H]6O)C(C)(C)C5CC[C@]43C)[C@@H]2C1 (stereo partly drawn)	1	88*	17	27	12	100*
CCOC(=O)C1(CCOc2ccccc2)CCN(Cc2cccc(OC)c2OC)CC1	2	-17	5	-3	22	37*
SMILES	NTR1 ag	OX1R antag-1	TAAR1 ag	TAAR1 antagonist	OX1R antag-2	CHO parental Ca
O=C(NN=Cc1ccc([N+](=O)[O-])cc1)c1ccncc1	.	.	0	-14	.	.
COc1ccccc1C(=O)NCCC(=O)OCC(=O)Nc1ccc(S(N)(=O)=O)cc1	0	-26	7	8	9	-6
COc1cccc(NC(=O)COc2ccc(Br)c(C)c2)c1	2	-1	1	2	7	-4
Cc1ccc(-c2nc3c(c(SCC(=O)N4CCOCC4)n2)Cc2c(CO)cnc(C)c2O3)cc1	3	-22	6	-9	38*	-25
O=C(NNC(=O)c1ccc([N+](=O)[O-])cc1)c1ccncc1	2	9	2	1	70*	11
Cc1ccnc2nc(C(=O)OCC(=O)NCc3cccc(Cl)c3)nn12	4	2	4	14	-1	-13
O=[N+]([O-])c1ccc(N2CCOCC2)cn1	1	-16	2	13	40*	-3
COc1cccc(CNc2cccc3cccnc23)c1O	10	-17	10	6	54*	13
CC1(CCc2ccc3c(c2)OCO3)NCCc2c1[nH]c1ccccc21 (stereo not drawn)	6	-4	49*	10	6	13
Cn1c(N=Nc2ccccc2)nc2ccccc21	0	-26	-1	-18	64*	-19
CCCCc1c(-c2ccccc2OC)ncn1C(C)c1ccc(Cl)cc1 (stereo not drawn)	.	.	3	-5	.	.
O=C(CN1CCN(c2ccc(F)cc2)CC1)Nc1ccccc1C(=O)NCCc1ccccc1	17	-24	18	43	9	-24
CC(=O)Nc1ccc(NC(=O)C(C)OC(=O)CCCN2C(=O)c3cccc4cccc(c34)C2=O)cc1 (stereo not drawn)	1	-4	10	-1	74*	-24
O=C(CSCc1cccc(Br)c1)N/N=C/c1ccc2c(c1)OCO2	-1	12	11	2	63*	16
Cc1ccc2nc(-c3ccc(NC(=O)c4ccco4)cc3)[nH]c2c1	-1	-13	.	.	13	-5
COC(=O)c1cn(NC(=O)Cc2cccc(OC)c2)c(=O)c2ccccc12	0	-21	1	-8	72*	-23
O=C(NCc1ccccc1)c1onc(CSc2ccc(Cl)cc2)c1C(=O)NCC1CC1	1	-22	7	0	16	-6
COc1cc(C(=O)N(Cc2ccccc2)c2cccc(C)c2)ccc1OCC(=O)N1CCOCC1	.	.	4	-15	.	.
COc1ccccc1NC(=S)N1CCN(c2nc(-c3ccccc3)cs2)CC1	2	-24	-1	-6	34	7
CCOC(=O)C1=C(COC(=O)c2ncc(Cl)c(Cl)c2Cl)NC(=O)NC1C (stereo not drawn)	2	-26	3	-2	6	-14
COc1cc(-c2cnc3c(NC=O)cc(-c4ccccc4)cn23)cc(OC)c1OC	.	.	-1	9	.	.
